NF-kB expr up = compounds increasing NF-kB expression in human neuronal cells | NF-kB reporter expression; stronger effect = higher value | fold change at 12.5 µM | actives 1.6% (n = 190,000); in the data active = fold change above about 3.3
STAT3 activator = increases IL-6 driven STAT3 reporter signal; U3A cells, IL-6 STAT3-luciferase reporter, luminescence; 100% = signal with IL-6 EC80 alone; activation (% of control), % at 5.6 µM; actives 0.91% (n = 190,000); AID 871;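 active = activation above the screen-wide mean of compound activation plus 3 SD, cut at about 130% in these data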
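Test system: human U3A cells carrying STAT3-luciferase construct; control set: IL-6-only wells as 100% reference; timing: compound pre-incubation 1 h before IL-6, then 6 h stimulation at 37 °C; also added: IL-6 stimulus at 33 ng/mL final; evaluation: % activation versus median of IL-6-stimulated wells; detection: reporter luminescence signal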
APP 5'UTR act = APP 5'UTR luciferase reporter activation; SH-SY5Y APP 5'UTR luciferase reporter, luminescence; zero percent = DMSO vehicle wells; activation, % at 2 µM; actives 1% (n = 190,000); AID 1276;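 active = activation above a set limit, based on mean plus 3 SD of controls, cut at about 140% in these data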
STAT1 act = STAT1 signaling activation | NIH 3T3 STAT1-luciferase reporter, IFN-gamma, luminescence; 100% = IFN-gamma alone, no compound | activation (% of control), % at 5.5 µM | actives 2.6% (n = 200,000);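 active = activation above the screen-wide mean activation plus 3 SD, cut at about 130% in these data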
STAT3 inh = reduces IL-6 driven STAT3 reporter signal. U3A cells, IL-6 STAT3-luciferase reporter, luminescence; host cell line lacks STAT1. inhibition, % at 5.5 µM. actives 0.89% (n = 190,000);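 active = inhibition above the mean inhibition across all screened compounds plus 3 SD, cut at about 44% in these data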
STAT1 blocker = STAT1 signaling inhibition; actives 0.35% (n = 200,000); AID 920; inhibition, % at 5.5 µM; NIH 3T3 STAT1-luciferase reporter, IFN-gamma, luminescence;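 active = inhibition above a set limit, the mean inhibition across all tested compounds plus 3 SD, cut at about 34% in these data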
STAT1 activ conf = STAT1 activation, confirmation assay; shares compounds with STAT1 act; NIH 3T3 STAT1-luciferase reporter, IFN-gamma potentiation, luminescence; 100% = IFN-gamma EC80 alone, no compound; activation (% of control), % at 5.7 µM; actives 97% (n = 1,200);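 active = activation above a set limit carried over from the earlier primary STAT1 screen, cut at about 140% in these data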
NFkB act = counter-screen for STAT1 activators: NF-kappaB activation | shares compounds with STAT1 act | HEK293T NF-kB luciferase reporter, TNF-alpha stimulated, luminescence; 100% = TNF-alpha with vehicle only | activation (% of control), % at 5.7 µM | actives 43% (n = 1,200) | AID 1306;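 active = activation above the mean of solvent-only control wells plus 3 SD, set per campaign, cut at about 130% in these data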;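 note: TNF-alpha given at a submaximal dose yielding about 80% of full reporter signal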
STAT3 act STAT1c = activates human STAT3, counter-screen to STAT1 activators | shares compounds with STAT1 act | U3A cells STAT3-luciferase reporter, IL-6, luminescence; cells lack STAT1; 100 = IL-6 alone, no compound effect | activation (% of control), % at 5.7 µM | actives 46% (n = 1,200);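 active = activation above the solvent-only control well mean plus 3 SD, set per plate batch, cut at about 110% in these data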;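 note: higher means more STAT3 reporter activation so hits are non-selective activators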
A number is an active result. In the library only some 4.9% were active in any assay of this set; here they are far more common.

CC(=O)C(/C=N/c1cc(-c2ccc(C)cc2)nn1-c1ccccc1)=C(\C)O was read as NF-kB expr up inactive, STAT3 activator inactive, APP 5'UTR act inactive, STAT1 act 159.0, STAT3 inh inactive, STAT1 blocker inactive, STAT1 activ conf 160.7, NFkB act inactive and STAT3 act STAT1c inactive.
Screening Cc1ccc(N(CC(=O)NCCSc2nc3ccccc3s2)S(=O)(=O)c2ccccc2)c(C)c1 returned NF-kB expr up inactive, STAT3 activator inactive, APP 5'UTR act inactive, STAT1 act inactive, STAT3 inh inactive and STAT1 blocker inactive.
CCCn1c(N)c(C(=S)NC(=O)C2CC2)c(=O)n(C)c1=O was read as NF-kB expr up inactive, STAT3 activator inactive, APP 5'UTR act inactive, STAT1 act inactive, STAT3 inh inactive and STAT1 blocker inactive.
`COc1cccc(/C=N/n2cnc3ccccc32)c1OC` gave NF-kB expr up 4.1, STAT3 activator inactive, APP 5'UTR act 152, STAT1 act 162, STAT3 inh inactive, STAT1 blocker inactive, STAT1 activ conf 205, NFkB act inactive and STAT3 act STAT1c inactive.
COc1ccc2[nH]c3nc(SCc4nnc(-c5ccccc5)o4)nnc3c2c1 was read as NF-kB expr up inactive, STAT3 activator inactive, APP 5'UTR act inactive, STAT1 act inactive, STAT3 inh inactive and STAT1 blocker inactive.
O=C(NCCc1ccccc1)c1ccccc1NC(=O)C1CC=CCC1C(=O)O (stereo not drawn) was read as NF-kB expr up inactive, STAT3 activator inactive, APP 5'UTR act inactive, STAT1 act 152, STAT3 inh inactive, STAT1 blocker inactive, STAT1 activ conf 133, NFkB act inactive and STAT3 act STAT1c inactive.
CN1/C(=C\C(=O)c2cccs2)Sc2ccccc21 was read as NF-kB expr up 7.5, STAT3 activator inactive, APP 5'UTR act 168, STAT1 act 169, STAT3 inh inactive, STAT1 blocker inactive, STAT1 activ conf 222, NFkB act inactive and STAT3 act STAT1c 161.
`Clc1ccc2nc(N3CCCCC3)sc2c1` gave NF-kB expr up 4.9, STAT3 activator inactive, APP 5'UTR act 173, STAT1 act 166, STAT3 inh inactive, STAT1 blocker inactive, STAT1 activ conf 207, NFkB act 138 and STAT3 act STAT1c inactive.
Cc1ccc(NC(=O)c2cc3c(s2)CCCC3)cc1 was read as NF-kB expr up 8.81, STAT3 activator inactive, APP 5'UTR act inactive, STAT1 act 160.4, STAT3 inh inactive, STAT1 blocker inactive, STAT1 activ conf 202.5, NFkB act 153.8 and STAT3 act STAT1c inactive.
c1ccc2c(c1)oc1c(Nc3ccc4c(c3)OCCO4)ncnc12 was read as NF-kB expr up 5, STAT3 activator inactive, APP 5'UTR act 164, STAT1 act 180, STAT3 inh inactive, STAT1 blocker inactive, STAT1 activ conf 260, NFkB act 141 and STAT3 act STAT1c 114.
CC1CN(CC(=O)NN=C(c2ccccc2)c2ccccc2)CC(C)O1 (stereo not drawn) was read as NF-kB expr up inactive, STAT3 activator inactive, APP 5'UTR act inactive, STAT1 act inactive, STAT3 inh inactive and STAT1 blocker inactive.
For CCCC(=O)Nc1ccccc1NC(=O)c1ccc(OC(C)=O)cc1 the results were NF-kB expr up inactive, STAT3 activator inactive, APP 5'UTR act inactive, STAT1 act inactive, STAT3 inh inactive and STAT1 blocker inactive.
For Cc1ccc(S(=O)(=O)NNC(=O)c2csnn2)cc1 the results were NF-kB expr up inactive, STAT3 activator inactive, APP 5'UTR act inactive, STAT1 act inactive, STAT3 inh inactive and STAT1 blocker inactive.
`COc1ccc(C(=O)/C=C/c2ccc(F)cc2)c(OC(=O)c2ccc([N+](=O)[O-])cc2)c1` gave NF-kB expr up inactive, STAT3 activator inactive, APP 5'UTR act inactive, STAT1 act inactive, STAT3 inh inactive and STAT1 blocker inactive.
COc1cccc(NC(=S)NCCc2ccccn2)c1 was read as NF-kB expr up inactive, STAT3 activator inactive, APP 5'UTR act inactive, STAT1 act inactive, STAT3 inh inactive and STAT1 blocker inactive.
`Nc1ccc2oc(CCc3ccccc3)nc2c1` gave NF-kB expr up inactive, STAT3 activator inactive, APP 5'UTR act inactive, STAT1 act 161, STAT3 inh inactive, STAT1 blocker inactive, STAT1 activ conf 177, NFkB act 143 and STAT3 act STAT1c 116.
Screening O=C(COC(=O)C1CCCCC1)Nc1cc([N+](=O)[O-])ccc1F returned NF-kB expr up inactive, STAT3 activator inactive, APP 5'UTR act inactive, STAT1 act inactive, STAT3 inh inactive and STAT1 blocker inactive.
For Cc1ccc(-c2nc3sc4c(c3c(=O)n2N)CCCC4)cc1 the results were NF-kB expr up 5.1, STAT3 activator inactive, APP 5'UTR act 143, STAT1 act 178, STAT3 inh inactive, STAT1 blocker inactive, STAT1 activ conf 224, NFkB act 143 and STAT3 act STAT1c inactive.
For COc1ccc2nc(SCC(C)=O)c(C#N)cc2c1 the results were NF-kB expr up 5.76, STAT3 activator inactive, APP 5'UTR act 137.9, STAT1 act 190.2, STAT3 inh inactive, STAT1 blocker inactive, STAT1 activ conf 311.8, NFkB act 139.0 and STAT3 act STAT1c inactive.
Screening CN(C)c1ccc(/C=N/N2C(=N)N(c3ccccc3)C(=S)C2=Nc2ccccc2)cc1 returned STAT3 activator inactive, APP 5'UTR act 180, STAT1 act 163, STAT3 inh inactive, STAT1 blocker inactive, STAT1 activ conf 185, NFkB act 134 and STAT3 act STAT1c 113.
`O=C(Nc1ccc(N2CCOCC2)c(Cl)c1)c1cccc(F)c1` gave NF-kB expr up 5.5, STAT3 activator inactive, APP 5'UTR act inactive, STAT1 act 185, STAT3 inh inactive, STAT1 blocker inactive, STAT1 activ conf 193, NFkB act 135 and STAT3 act STAT1c 118.
For C#CCN1C(=O)S/C(=C/c2cc(C)n(CC)c2C)C1=O the results were NF-kB expr up inactive, STAT3 activator inactive, APP 5'UTR act inactive, STAT1 act 199, STAT3 inh inactive, STAT1 blocker inactive, STAT1 activ conf 239, NFkB act 134 and STAT3 act STAT1c inactive.
Screening O=C(NC1CCCC1)C(c1ccccc1)N(Cc1cccnc1)C(=O)Cc1cccs1 (stereo not drawn) returned NF-kB expr up inactive, STAT3 activator inactive, APP 5'UTR act inactive, STAT1 act inactive, STAT3 inh inactive and STAT1 blocker inactive.

From PubChem
